Test results published in ChEMBL document CHEMBL2440062, “New nucleotide-competitive non-nucleoside inhibitors of terminal deoxynucleotidyl transferase: discovery, characterization, and crystal structure in complex with the target” (J Med Chem, 2013).
Calls of active or inactive are those of the source. No cut-off for these calls is given here.

Tests used:
[1] = biological target: T1, DNA nucleotidylexotransferase (Homo sapiens, UniProt P04053); assay: Competitive inhibition of human TdT using TTP as substrate
T1 sequence (P04053 whole entry): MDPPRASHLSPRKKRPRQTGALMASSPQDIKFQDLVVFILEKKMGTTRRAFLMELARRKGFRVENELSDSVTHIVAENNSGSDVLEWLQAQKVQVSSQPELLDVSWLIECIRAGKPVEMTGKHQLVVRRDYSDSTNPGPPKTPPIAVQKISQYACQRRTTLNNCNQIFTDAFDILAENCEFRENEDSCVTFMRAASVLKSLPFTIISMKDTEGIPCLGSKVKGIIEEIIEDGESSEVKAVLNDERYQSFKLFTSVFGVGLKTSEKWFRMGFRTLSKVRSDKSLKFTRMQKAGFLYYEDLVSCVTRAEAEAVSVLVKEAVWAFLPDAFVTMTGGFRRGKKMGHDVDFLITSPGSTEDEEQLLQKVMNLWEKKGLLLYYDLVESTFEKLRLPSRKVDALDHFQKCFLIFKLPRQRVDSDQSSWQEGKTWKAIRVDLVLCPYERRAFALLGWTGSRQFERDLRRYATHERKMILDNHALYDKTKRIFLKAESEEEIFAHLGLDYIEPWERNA
Summary of the method: (§1)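 TdT was from Trevigen. TCA-precipitated radioactivity was counted. ID50 came from dose–response fitting. For kinetics, DNA or dNTP was varied at increasing inhibitor, and Ki was obtained via Cheng–Prusoff for a competitive model.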

DNA polymerase beta = DNA polymerase beta (Homo sapiens, UniProt P06746); assay: Inhibition of human recombinant DNA polymerase beta
[2] = biological target: T1, DNA nucleotidylexotransferase; assay: Non-competitive inhibition of human TdT using 3'-OH as substrate
Homo sapiens [3] = species: Homo sapiens; assay: Binding affinity to human TdT/DNA binary complex
Summary of the method: (§2)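 Association (kon) and dissociation (koff) rates measured for binding to binary enzyme–DNA and ternary enzyme–DNA–dNTP complexes of TdT.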

Homo sapiens [4] = species: Homo sapiens; assay: Binding affinity to human TdT/DNA/dNTP ternary complex; summary of the method: as §2
[5] = biological target: T2, DNA polymerase lambda (Homo sapiens) (UniProt Q9UGP5); assay: Inhibition of human recombinant full length DNA polymerase lambda using [3H]dTTP as substrate and 10 poly(dA)/oligo(dT) as template-primer after 15 mins by scintillation counting analysis
T2 sequence (whole entry): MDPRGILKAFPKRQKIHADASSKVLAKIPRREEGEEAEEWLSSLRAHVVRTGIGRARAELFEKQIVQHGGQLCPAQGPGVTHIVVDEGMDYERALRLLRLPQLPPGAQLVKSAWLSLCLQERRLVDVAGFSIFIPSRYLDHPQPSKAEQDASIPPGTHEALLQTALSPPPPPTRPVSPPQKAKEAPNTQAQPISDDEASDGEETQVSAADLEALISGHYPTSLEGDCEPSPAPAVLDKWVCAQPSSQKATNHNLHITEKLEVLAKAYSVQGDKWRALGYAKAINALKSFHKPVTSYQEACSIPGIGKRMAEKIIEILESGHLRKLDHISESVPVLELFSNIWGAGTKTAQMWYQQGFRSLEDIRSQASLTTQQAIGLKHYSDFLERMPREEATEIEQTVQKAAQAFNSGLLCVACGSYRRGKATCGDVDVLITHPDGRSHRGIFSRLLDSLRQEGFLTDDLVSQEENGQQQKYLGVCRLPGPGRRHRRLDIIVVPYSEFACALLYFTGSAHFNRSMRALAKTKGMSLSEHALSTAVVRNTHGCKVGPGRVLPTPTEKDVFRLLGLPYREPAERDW
Summary of the method: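 Recombinant full-length human pol λ at 50 nM was assayed with 0.2 μM poly(dA)/oligo(dT)10:1 (3′-OH ends) and 5 μM [3H]dTTP (5 Ci/mmol). Incubation was 15 min at 37 °C. TCA precipitates were scintillation counted.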

HeLa [6] = assay: Cytotoxicity against TdT-deficient human HeLa cells assessed as growth inhibition after 24 to 48 hrs by MTT assay; format: cell-based
Summary of the method: (§3)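 MOLT-4 cells were grown in RPMI-1640 and HeLa cells in DMEM, with 10% FCS at 37 °C. Cells were seeded at 10^5 per well, given 24 h to attach, then exposed to compounds (0.1–100 range) for 24 or 48 h. MTT at 1 mg/mL was added for 2 h at 37 °C, formazan was dissolved in DMSO, and absorbance read at 550 nm versus 0.5% DMSO vehicle. IC50 was obtained by regression, in triplicate.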

[7] = biological target: T1, DNA nucleotidylexotransferase; assay: Inhibition of human recombinant TdT using [3H]dNTP as substrate after 10 mins by scintillation counting analysis; summary of the method: as §1
[8] = biological target: T2, DNA polymerase lambda (Homo sapiens); assay: Inhibition of human recombinant full length DNA polymerase lambda TdT-like activity using [3H]dNTP as substrate after 10 mins by scintillation counting analysis
Summary of the method: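 Full-length recombinant human pol λ (>90% pure) was tested for template-independent activity. Acid-insoluble radioactivity was counted, and ID50 came from dose–response fitting.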

MOLT-4 [9] = assay: Cytotoxicity against human MOLT4 cells overexpressing TdT assessed as growth inhibition after 24 to 48 hrs by MTT assay; format: functional, cell-based; summary of the method: as §3
MOLT-4 [10] = assay: Upregulation of p53 protein expression in human MOLT4 cells overexpressing TdT at IC50 after 30 hrs by Western blot analysis; format: functional, cell-based
Summary of the method: (§4)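 1 × 10^6 cells were incubated with or without compound, then lysed in cold buffer (50 mM Tris, 150 mM NaCl, 10 mM EDTA, 1% Triton) with protease inhibitors. Equal protein was run on 8–12% SDS-PAGE and blotted to nitrocellulose. Membranes were probed overnight at 4 °C with antibodies to cyclin E2, cyclin A, p53 or caspase 3, detected by HRP/ECL, and normalized to actin by densitometry.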

MOLT-4 [11] = assay: Induction of apoptosis in human MOLT4 cells overexpressing TdT assessed as caspase-3 cleavage by Western blot analysis; format: functional, cell-based; summary of the method: as §4
MOLT-4 [12] = assay: Cell cycle arrest in human MOLT4 cells overexpressing TdT assessed as decrease of cells in G1 phase at 30 uM after 24 hrs by propidium iodide staining-based FACS flow cytometric analysis relative to vehicle-treated control; format: functional; parameters: scale not given: the % may be the effect or the level left
Summary of the method: (§5)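 Cells at 2.5 × 10^5 cells/mL were treated 24 h with compound or vehicle. They were washed in PBS, trypsinized, and stained 30 min at 4 °C in the dark with 0.1% sodium citrate, 0.1% Triton X-100 and propidium iodide. Analysis was by FACScan flow cytometry, giving the percentage of cells in G0/G1, S and G2/M.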

HeLa [13] = assay: Induction of apoptosis in TdT-deficient human HeLa cells assessed as caspase-3 cleavage by Western blot analysis; format: cell-based; summary of the method: as §4
HeLa [14] = assay: Cell cycle arrest in TdT-deficient human HeLa cells at 30 uM after 24 hrs by propidium iodide staining-based FACS flow cytometric analysis; format: ADME; summary of the method: as §5
MOLT-4 [15] = assay: Cell cycle arrest in human MOLT4 cells overexpressing TdT assessed as accumulation at S phase at 30 uM after 24 hrs by propidium iodide staining-based FACS flow cytometric analysis relative to vehicle-treated control; format: functional; summary of the method: as §5
MOLT-4 [16] = assay: Downregulation of cyclin A protein expression in human MOLT4 cells overexpressing TdT at 30 to 50 uM by Western blot analysis; format: functional, cell-based; summary of the method: as §4
MOLT-4 [17] = assay: Downregulation of cyclin A protein expression in human MOLT4 cells overexpressing TdT at 30 uM by Western blot analysis; format: functional, cell-based; summary of the method: as §4

SMILES: O=C(/C=C/c1cc(C(=O)c2ccccc2F)c[nH]1)CC(=O)C(=O)O
- Ki [1]: 0.5 µM
- IC50 (DNA polymerase beta): > 40 µM
- Ki [2]: 0.4 µM
- inhibition (Homo sapiens [3]): Active
- inhibition (Homo sapiens [4]): inactive
- ID50 [5]: > 40 µM
- IC50 (HeLa [6]): > 40 µM
- ID50 [7]: 1.7 µM
- ID50 [8]: 27 µM
- IC50 (MOLT-4 [9]): 20 µM

SMILES: CCOC(=O)C(=O)CC(=O)/C=C/c1cc(C(=O)c2ccc(C#N)cc2)c[nH]1
- Ki [1]: 1.5 µM
- Activity (MOLT-4 [10]): Active
- IC50 (DNA polymerase beta): > 40 µM
- Activity (MOLT-4 [11]): Active
- Ki [2]: 1.7 µM
- inhibition (Homo sapiens [3]): Active
- inhibition (Homo sapiens [4]): inactive
- Activity (MOLT-4 [12]): 30%
- ID50 [5]: > 40 µM
- IC50 (HeLa [6]): > 40 µM
- ID50 [7]: 4.7 µM
- ID50 [8]: > 40 µM
- Activity (HeLa [13]): Non-toxic
- Activity (HeLa [14]): Non-toxic
- Activity (MOLT-4 [15]): 44%
- Activity (MOLT-4 [16]): Active
- IC50 (MOLT-4 [9]): 30 µM

SMILES: N#Cc1ccc(Cn2cc(C(=O)c3ccccc3)cc2/C=C/C(=O)CC(=O)C(=O)O)cc1
- IC50 (DNA polymerase beta): 40 µM
- ID50 [5]: > 40 µM
- IC50 (HeLa [6]): > 40 µM
- ID50 [7]: 6.8 µM
- ID50 [8]: > 40 µM
- IC50 (MOLT-4 [9]): 40 µM

SMILES: O=C(/C=C/c1cc(C(=O)c2ccccc2)cn1Cc1ccc(F)cc1)CC(=O)C(=O)O
- Activity (MOLT-4 [10]): Active
- IC50 (DNA polymerase beta): 40 µM
- Activity (MOLT-4 [11]): Active
- Activity (MOLT-4 [12]): 30%
- ID50 [5]: > 40 µM
- IC50 (HeLa [6]): > 40 µM
- ID50 [7]: 9.5 µM
- ID50 [8]: > 40 µM
- Activity (HeLa [13]): Non-toxic
- Activity (HeLa [14]): Non-toxic
- Activity (MOLT-4 [17]): Active
- Activity (MOLT-4 [15]): 44%
- IC50 (MOLT-4 [9]): 9 µM

SMILES: O=C(/C=C/c1cc(C(=O)c2ccccc2)cn1Cc1ccccc1)CC(=O)C(=O)O
- IC50 (DNA polymerase beta): > 40 µM
- ID50 [5]: > 40 µM
- IC50 (HeLa [6]): > 40 µM
- ID50 [7]: 16 µM
- ID50 [8]: 20 µM
- IC50 (MOLT-4 [9]): > 40 µM

SMILES: C/C=C/Cn1cc(/C=C/C(=O)CC(=O)C(=O)O)c2ccccc21
- IC50 (DNA polymerase beta): > 40 µM
- ID50 [5]: > 40 µM
- IC50 (HeLa [6]): > 40 µM
- ID50 [7]: 7.3 µM
- ID50 [8]: 5 µM
- IC50 (MOLT-4 [9]): > 40 µM

SMILES: O=C(/C=C/c1cn(-c2ccccc2)c2ccccc12)CC(=O)C(=O)O
- IC50 (DNA polymerase beta): > 40 µM
- ID50 [5]: > 50 µM
- IC50 (HeLa [6]): > 40 µM
- ID50 [7]: 47 µM
- ID50 [8]: 2 µM
- IC50 (MOLT-4 [9]): > 40 µM

SMILES: O=C(/C=C/c1cn(-c2ccc(Cl)cc2)c2ccccc12)CC(=O)C(=O)O
- IC50 (DNA polymerase beta): > 40 µM
- ID50 [5]: 9 µM
- IC50 (HeLa [6]): > 40 µM
- ID50 [7]: 31 µM
- ID50 [8]: > 40 µM
- IC50 (MOLT-4 [9]): 27 µM

SMILES: C=C(C)Cn1cc(/C=C/C(=O)CC(=O)C(=O)O)c2ccccc21
- IC50 (DNA polymerase beta): > 40 µM
- ID50 [5]: > 40 µM
- IC50 (HeLa [6]): 40 µM
- ID50 [7]: 2.5 µM
- ID50 [8]: 40 µM
- IC50 (MOLT-4 [9]): 40 µM

SMILES: O=C(/C=C/c1cn(Cc2ccc(Cl)cc2)c2ccccc12)CC(=O)C(=O)O
- IC50 (DNA polymerase beta): > 40 µM
- ID50 [5]: > 40 µM
- IC50 (HeLa [6]): > 40 µM
- ID50 [7]: 10 µM
- ID50 [8]: > 40 µM
- IC50 (MOLT-4 [9]): 19 µM

SMILES: O=C(/C=C/c1cn(Cc2ccc(F)cc2)c2ccccc12)CC(=O)C(=O)O
- IC50 (DNA polymerase beta): > 40 µM
- ID50 [5]: > 40 µM
- IC50 (HeLa [6]): > 40 µM
- ID50 [7]: 10 µM
- ID50 [8]: > 40 µM
- IC50 (MOLT-4 [9]): > 40 µM

SMILES: O=C(/C=C/c1cn(Cc2ccccc2)c2ccccc12)CC(=O)C(=O)O
- IC50 (DNA polymerase beta): > 40 µM
- ID50 [5]: > 40 µM
- IC50 (HeLa [6]): > 40 µM
- ID50 [7]: 7.9 µM
- ID50 [8]: 1.7 µM
- IC50 (MOLT-4 [9]): 15 µM

SMILES: O=C(/C=C/c1cn(CC(=O)N2CCOCC2)c2ccccc12)CC(=O)C(=O)O
- IC50 (DNA polymerase beta): > 40 µM
- ID50 [5]: > 40 µM
- IC50 (HeLa [6]): > 40 µM
- ID50 [7]: 24 µM
- ID50 [8]: 40 µM
- IC50 (MOLT-4 [9]): > 40 µM

SMILES: CN(C)C(=O)Cn1cc(/C=C/C(=O)CC(=O)C(=O)O)c2ccccc21
- IC50 (DNA polymerase beta): > 40 µM
- ID50 [5]: > 40 µM
- IC50 (HeLa [6]): > 40 µM
- ID50 [7]: 8.9 µM
- ID50 [8]: 40 µM
- IC50 (MOLT-4 [9]): > 40 µM

SMILES: N#Cc1ccc(C(=O)c2c[nH]c(/C=C/C(=O)CC(=O)C(=O)O)c2)cc1
- IC50 (DNA polymerase beta): > 40 µM
- ID50 [5]: > 40 µM
- IC50 (HeLa [6]): > 40 µM
- ID50 [7]: 1.1 µM
- ID50 [8]: 40 µM
- IC50 (MOLT-4 [9]): > 40 µM

SMILES: O=C(/C=C/c1cn(Cc2ccc(O)cc2)c2ccccc12)CC(=O)C(=O)O
- Ki [1]: 0.45 µM
- IC50 (DNA polymerase beta): > 40 µM
- Ki [2]: 0.5 µM
- inhibition (Homo sapiens [3]): Active
- inhibition (Homo sapiens [4]): inactive
- ID50 [5]: > 40 µM
- IC50 (HeLa [6]): > 40 µM
- ID50 [7]: 0.9 µM
- ID50 [8]: > 40 µM
- IC50 (MOLT-4 [9]): 20 µM

SMILES: O=C(/C=C/c1cc(C(=O)c2cccc(F)c2)c[nH]1)CC(=O)C(=O)O
- IC50 (DNA polymerase beta): > 40 µM
- ID50 [5]: > 40 µM
- IC50 (HeLa [6]): > 40 µM
- ID50 [7]: 0.78 µM
- ID50 [8]: 35 µM
- IC50 (MOLT-4 [9]): > 40 µM
